# Data reported in ChEMBL document CHEMBL1671680, “Pradimicin S, a highly soluble nonpeptidic small-size carbohydrate-binding antibiotic, is an anti-HIV drug lead for both microbicidal and systemic use” (Antimicrob Agents Chemother, 2010).
# Calls of active or inactive are those of the source. The rule behind the calls is not given here.
# Columns and labels:
# [1] = tested on: Human immunodeficiency virus 1; experiment: Antiviral activity against X4 tropic HIV-1 3B infected in human Raji cells expressing DC-SIGN gene assessed as inhibition of virus capture by Raji cells after 60 mins by ELISA; assay type: functional, organism-based; details: Human immunodeficiency virus 1, 3B, 1 h
# [2] = Binding affinity to HIV-1 HXB2 gp41 assessed as dissociation rate constant after 6 mins by SPR analysis in presence of 10 mM CaCl2; set-up: species or system Human immunodeficiency virus 1
# PBMC [3] = experiment: Immunostimulatory activity against human PBMC assessed as MIP-1beta production at 21 uM after 72 hrs; assay type: functional, cell-based
# Summary of the method: (§1)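 Unstimulated PBMCs and PHA-blasts from three donors, in three independent experiments, cultured with test compound at 20 μg/ml (21 or 22 μM). Supernatants collected after 72 h. The cytokine profile was read on a Bio-Plex 27-plex human cytokine bead immunoassay, using beads coupled to cytokine-specific monoclonal antibodies and run per the kit instructions.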
# PBMC [4] = experiment: Immunostimulatory activity against human PBMC assessed as suppression of IL-2 production at 22 uM after 72 hrs; assay type: functional; summary of the method: as §1
# [5] = tested on: Human immunodeficiency virus 1; experiment: Ratio of EC90 to EC50 for R5 tropic HIV-1 clade C isolate ETH2220 infected in human PBMC; assay type: functional
# Summary of the method: (§2)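 PBMCs from healthy donors were PHA-stimulated (2 μg/ml, 3 days, 37°C), then seeded at 0.5 × 10^6 per well with compound dilutions in RPMI 1640 with 10% FCS and IL-2 (25 U/ml). Virus was added at 250 pg p24 or p27/ml final. On day 12, supernatant HIV-1 p24 or HIV-2 p27 was measured by ELISA, giving EC50 and EC90.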
# PBMC [6] = experiment: Immunostimulatory activity against human PBMC assessed as IL-9 production at 21 uM after 72 hrs; assay type: functional, cell-based; summary of the method: as §1
# PBMC [7] = experiment: Immunostimulatory activity against human PBMC assessed as GM-CSF production at 22 uM after 72 hrs; assay type: functional, cell-based
# PBMC [8] = experiment: Immunostimulatory activity against human PBMC assessed as MCP-1 production at 22 uM after 72 hrs; assay type: functional, cell-based; summary of the method: as §1
# PBMC [9] = experiment: Immunostimulatory activity against human PBMC assessed as MIP-1alpha production at 22 uM after 72 hrs; assay type: functional, cell-based; summary of the method: as §1
# [10] = tested on: Human immunodeficiency virus 1; experiment: Ratio of EC90 to EC50 for X4 tropic HIV-1 3B infected in human PBMC; assay type: functional; summary of the method: as §2
# PBMC [11] = experiment: Immunostimulatory activity against human PBMC assessed as IL-10 production at 21 uM after 72 hrs; assay type: functional, cell-based
# Summary of the method: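 PBMCs and PHA blasts from three donors (three independent experiments) cultured with 21 μM compound; supernatants collected at 72 h; cytokines quantified with the Bio-Plex human 27-plex bead immunoassay.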
# [12] = tested on: Human immunodeficiency virus 1; experiment: Antiviral activity against X4 tropic HIV-1 clade D isolate UG270 infected in human PBMC assessed as inhibition of viral replication after 12 days by ELISA; details: Human immunodeficiency virus 1, clade D isolate UG270, 12 days
# [13] = tested on: Human immunodeficiency virus 1; experiment: Ratio of EC90 to EC50 for R5 tropic HIV-1 clade G isolate BCF-DIOUM infected in human PBMC; assay type: functional; summary of the method: as §2
# [14] = tested on: Human immunodeficiency virus 2; experiment: Antiviral activity against X4 tropic HIV-2 BV-5061 W infected in human PBMC assessed as inhibition of viral replication […] by ELISA; assay type: functional, organism-based; details: Human immunodeficiency virus 2, BV-5061
# Summary of the method: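 PHA-stimulated (2 μg/ml, 3 days) donor PBMC blasts seeded at 0.5 × 10^6 cells/well with compound dilutions in RPMI 1640 + 10% FCS + IL-2 (25 U/ml); virus added at 250 pg p24 or p27/ml final; supernatant p24 (HIV-1) or p27 (HIV-2) antigen measured by ELISA at day 12; EC50 from antigen reduction.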
# PBMC [15] = experiment: Immunostimulatory activity against human PBMC assessed as IL1-beta production at 22 uM after 72 hrs; assay type: functional, cell-based; summary of the method: as §1
# PBMC [16] = experiment: Immunostimulatory activity against human PBMC assessed as VEGF production at 21 uM after 72 hrs; assay type: functional, cell-based; summary of the method: as §1
# [17] = tested on: Human immunodeficiency virus 1; experiment: Antiviral activity against compound pretreated X4 tropic HIV-1 3B infected in human Raji cells expressing DC-SIGN gene assessed as prevention of syncytium formation between persistently HIV-1 3B-infected Raji cells and uninfected human C8166 cells after 42 hrs by microscopic analysis; assay type: functional, organism-based; details: Human immunodeficiency virus 1, 3B
# Summary of the method: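 Compound-pretreated virus captured by Raji/DC-SIGN cells for 60 min at 37°C, washed, then 200 μl mixed with 2 × 10^5 C8166 cells (further 5-fold dilution) and incubated 36–48 h at 37°C; syncytium formation scored microscopically.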
# PBMC [18] = experiment: Immunostimulatory activity against human PBMC assessed as suppression of G-CSF production at 21 uM after 72 hrs; assay type: functional; summary of the method: as §1
# PBMC [19] = experiment: Immunostimulatory activity against human PBMC assessed as IL-10 production at 22 uM after 72 hrs; assay type: functional, cell-based
# [20] = tested on: Human immunodeficiency virus 1; experiment: Ratio of EC90 to EC50 for R5 tropic HIV-1 clade F isolate BZ163 infected in human PBMC; assay type: functional; summary of the method: as §2
# PBMC [21] = experiment: Immunostimulatory activity against human PBMC assessed as eotoxin production at 21 uM after 72 hrs; assay type: functional, cell-based
# Summary of the method: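 In three independent experiments, PBMCs and PHA-blasts from three donors were cultured with compound for 72 h. Supernatants were analysed with a bead-based 27-plex human cytokine immunoassay covering interleukins, chemokines, growth factors, IFN-γ and TNF-α.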
# PBMC [22] = experiment: Immunostimulatory activity against human PBMC assessed as G-CSF production at 22 uM after 72 hrs; assay type: functional, cell-based
# PBMC [23] = experiment: Immunostimulatory activity against human PBMC assessed as IL-6 production at 22 uM after 72 hrs; assay type: functional, cell-based; summary of the method: as §1
# [24] = Cytotoxicity against mouse L1210 cells after 3 to 4 days; assay type: cell-based
# PBMC [25] = experiment: Immunostimulatory activity against human PBMC assessed as IL-1ra production at 22 uM after 72 hrs; assay type: functional, cell-based; summary of the method: as §1
# [26] = tested on: Human immunodeficiency virus 1; experiment: Ratio of EC90 to EC50 for R5 tropic HIV-1 clade B isolate US2 infected in human PBMC; assay type: functional; summary of the method: as §2
# PBMC [27] = experiment: Immunostimulatory activity against human PBMC assessed as IL1-beta production at 21 uM after 72 hrs; assay type: functional, cell-based; summary of the method: as §1
# PBMC [28] = experiment: Immunostimulatory activity against human PBMC assessed as suppression of IL-13 production at 22 uM after 72 hrs; assay type: functional; summary of the method: as §1
# [29] = Cytotoxicity against human U87 cells after 3 to 4 days; assay type: cell-based, U-87MG ATCC
# Summary of the method: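 Cells seeded at 20,000–75,000 per well with compound dilutions, incubated 3–4 days at 37°C, and counted on a Coulter particle counter; CC50 is the concentration inhibiting proliferation by 50%.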
# [30] = tested on: Human immunodeficiency virus 1; experiment: Ratio of EC90 to EC50 for R5 tropic HIV-1 clade A/E isolate ID12 infected in human PBMC; assay type: functional
# PBMC [31] = experiment: Immunostimulatory activity against human PBMC assessed as suppression of IL-15 production at 22 uM after 72 hrs; assay type: functional; summary of the method: as §1
# PBMC [32] = experiment: Immunostimulatory activity against human PBMC assessed as PDGF production at 22 uM after 72 hrs; assay type: functional, cell-based; summary of the method: as §1
# PBMC [33] = experiment: Immunostimulatory activity against human PBMC assessed as PDGF production at 21 uM after 72 hrs; assay type: functional, cell-based; summary of the method: as §1
# [34] = tested on: Human immunodeficiency virus 1; experiment: Binding affinity to HIV-1 3B gp120 after 6 mins by SPR analysis at pH 4
Compound,IC50 [1],Kd [2],Activity (PBMC [3]),fold change (FC) (PBMC [4]),Ratio [5],Activity (PBMC [6]),Activity (PBMC [7]),Activity (PBMC [8]),Activity (PBMC [9]),Ratio [10],Activity (PBMC [11]),EC50 [12],Ratio [13],EC50 [14],Activity (PBMC [15]),Activity (PBMC [16]),EC50 [17],fold change (FC) (PBMC [18]),Activity (PBMC [19]),Ratio [20],further results
CN[C@@H]1[C@H](O[C@@H]2OC[C@@H](O)[C@H](O)[C@H]2O)[C@@H](O)[C@H](O[C@H]2c3cc(C)c(C(=O)N[C@H](C)C(=O)O)c(O)c3-c3c(cc4c(c3O)C(=O)c3cc(OC)cc(O)c3C4=O)[C@@H]2O)O[C@@H]1C [PRADIMICIN A],3.5 µM,2.91 ×10⁻² /s,inactive,4,2,inactive,inactive,inactive,inactive,2,inactive,3 µM,2,4.3 µM,inactive,inactive,3.4 µM,2,inactive,2,Activity (PBMC [21]): inactive; Activity (PBMC [22]): inactive; Activity (PBMC [23]): inactive; CC50 [24]: > 50 µM; Activity (PBMC [25]): inactive; Ratio [26]: 2; Activity (PBMC [27]): inactive; fold change (FC) (PBMC [28]): 2; CC50 [29]: > 50 µM; Ratio [30]: 2; fold change (FC) (PBMC [31]): 2; Activity (PBMC [32]): inactive; Activity (PBMC [33]): inactive; Activity [34]: Active
CN[C@@H]1[C@H](O[C@@H]2O[C@H](CO)[C@@H](O)[C@H](OS(=O)(=O)O)[C@H]2O)[C@@H](O)[C@H](O[C@H]2c3cc(C)c(C(=O)N[C@H](C)C(=O)O)c(O)c3-c3c(cc4c(c3O)C(=O)c3cc(OC)cc(O)c3C4=O)[C@@H]2O)O[C@@H]1C [PRADIMICIN S],11 µM,2.71 ×10⁻² /s,inactive,4,2,inactive,inactive,inactive,inactive,2,inactive,18 µM,2,3.1 µM,inactive,inactive,7.1 µM,2,inactive,2,Activity (PBMC [21]): inactive; Activity (PBMC [22]): inactive; Activity (PBMC [23]): inactive; CC50 [24]: > 230 µM; Activity (PBMC [25]): inactive; Ratio [26]: 2; Activity (PBMC [27]): inactive; fold change (FC) (PBMC [28]): 2; CC50 [29]: > 230 µM; Ratio [30]: 2; fold change (FC) (PBMC [31]): 2; Activity (PBMC [32]): inactive; Activity (PBMC [33]): inactive; Activity [34]: Active
